Measurements: the M2OR odorant receptor database

How the values were obtained:
Conditions in all cases: stereoisomer not certain
OR10Q1 (Homo sapiens) = OR10Q1 (Homo sapiens) (UniProt Q8NGQ4)
Summary of the method: (§1)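 Values were gathered from published papers (main text and supplementary material), with extra details requested from the original authors when needed, and checked for typos and inconsistencies. Each receptor–molecule pair is called responsive (active) if the original authors judged the measured signal statistically different from baseline, and non-responsive (inactive) otherwise. Assay methods varied by source, often transient mammalian cell-line luciferase assays. Recorded details include cell line, G-protein, co-transfected protein and tags.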

OR10R2 (Homo sapiens) = OR10R2 (Homo sapiens) (UniProt Q8NGX6)
Chain of OR10R2 (Homo sapiens) (Q8NGX6 whole entry): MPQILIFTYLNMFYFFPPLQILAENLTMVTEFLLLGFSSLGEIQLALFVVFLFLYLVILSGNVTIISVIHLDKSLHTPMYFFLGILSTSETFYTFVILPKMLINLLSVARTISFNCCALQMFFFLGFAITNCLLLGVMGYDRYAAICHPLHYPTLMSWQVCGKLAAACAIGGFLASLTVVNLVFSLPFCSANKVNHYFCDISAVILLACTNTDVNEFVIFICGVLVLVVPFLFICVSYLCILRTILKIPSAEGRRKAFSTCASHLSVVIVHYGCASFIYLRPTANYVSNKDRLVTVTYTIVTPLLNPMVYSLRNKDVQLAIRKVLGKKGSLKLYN
Summary of the method: as §1

OR10S1 (Homo sapiens) = target: T1, OR10S1 (Homo sapiens) (UniProt Q8NGN2)
T1 sequence (whole entry): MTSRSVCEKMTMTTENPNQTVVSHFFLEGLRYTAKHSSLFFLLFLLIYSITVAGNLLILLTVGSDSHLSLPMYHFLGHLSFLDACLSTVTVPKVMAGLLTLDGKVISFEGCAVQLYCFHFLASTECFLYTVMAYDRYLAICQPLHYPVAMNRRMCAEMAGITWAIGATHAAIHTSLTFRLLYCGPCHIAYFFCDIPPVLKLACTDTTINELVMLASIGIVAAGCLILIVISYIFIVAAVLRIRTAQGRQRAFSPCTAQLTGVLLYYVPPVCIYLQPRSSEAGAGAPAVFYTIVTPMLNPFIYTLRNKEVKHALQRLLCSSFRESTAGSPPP
Summary of the method: as §1

OR10T2 (Homo sapiens) = OR10T2 (Homo sapiens) (UniProt Q8NGX3)
Chain of OR10T2 (Homo sapiens) (Q8NGX3 whole entry): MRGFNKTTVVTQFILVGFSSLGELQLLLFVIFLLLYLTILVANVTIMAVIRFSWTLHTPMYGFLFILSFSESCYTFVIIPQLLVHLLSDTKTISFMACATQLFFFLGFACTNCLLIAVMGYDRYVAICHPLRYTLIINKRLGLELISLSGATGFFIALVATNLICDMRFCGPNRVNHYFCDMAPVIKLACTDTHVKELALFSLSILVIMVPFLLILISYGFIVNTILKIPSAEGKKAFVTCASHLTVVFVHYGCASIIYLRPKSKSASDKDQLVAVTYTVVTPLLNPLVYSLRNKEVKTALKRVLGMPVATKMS
Summary of the method: as §1

OR10V1 (Homo sapiens) = OR10V1 (Homo sapiens) (UniProt Q8NGI7)
Chain of OR10V1 (Homo sapiens) (Q8NGI7 whole entry): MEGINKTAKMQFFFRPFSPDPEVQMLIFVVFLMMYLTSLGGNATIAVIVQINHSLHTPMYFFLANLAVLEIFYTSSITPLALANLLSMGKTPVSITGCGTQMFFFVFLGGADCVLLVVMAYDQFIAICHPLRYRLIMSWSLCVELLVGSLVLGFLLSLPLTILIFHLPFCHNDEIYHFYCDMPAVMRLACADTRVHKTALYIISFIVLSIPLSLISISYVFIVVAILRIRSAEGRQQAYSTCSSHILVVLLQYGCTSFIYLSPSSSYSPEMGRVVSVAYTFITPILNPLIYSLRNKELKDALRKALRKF
Summary of the method: as §1

OR10W1 (Homo sapiens) = OR10W1 (Homo sapiens) (UniProt Q8NGF6)
Chain of OR10W1 (Homo sapiens) (Q8NGF6 whole entry): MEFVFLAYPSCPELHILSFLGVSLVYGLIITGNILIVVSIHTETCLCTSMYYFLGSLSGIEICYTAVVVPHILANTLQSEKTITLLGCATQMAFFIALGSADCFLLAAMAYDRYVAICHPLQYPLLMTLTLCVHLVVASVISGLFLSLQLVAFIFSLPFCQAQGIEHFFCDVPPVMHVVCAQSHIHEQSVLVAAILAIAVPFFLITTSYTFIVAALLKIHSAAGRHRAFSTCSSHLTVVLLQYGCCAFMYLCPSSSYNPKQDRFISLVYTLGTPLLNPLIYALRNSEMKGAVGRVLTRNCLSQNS
Summary of the method: as §1

OR10X1 (Homo sapiens) = OR10X1 (Homo sapiens) (UniProt Q8NGY0)
Chain of OR10X1 (Homo sapiens) (Q8NGY0 whole entry): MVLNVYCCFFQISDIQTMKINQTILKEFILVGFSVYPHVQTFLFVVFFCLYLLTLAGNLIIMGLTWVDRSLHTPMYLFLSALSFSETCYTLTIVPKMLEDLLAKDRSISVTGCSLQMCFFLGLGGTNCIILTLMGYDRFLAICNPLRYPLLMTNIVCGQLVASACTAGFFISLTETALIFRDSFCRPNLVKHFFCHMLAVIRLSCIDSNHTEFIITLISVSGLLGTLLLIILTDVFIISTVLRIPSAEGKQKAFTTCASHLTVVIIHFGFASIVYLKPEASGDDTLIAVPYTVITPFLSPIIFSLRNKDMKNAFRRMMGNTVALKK
Summary of the method: as §1

OR10Z1 (Homo sapiens) = OR10Z1 (Homo sapiens) (UniProt Q8NGY1)
Chain of OR10Z1 (Homo sapiens) (Q8NGY1 whole entry): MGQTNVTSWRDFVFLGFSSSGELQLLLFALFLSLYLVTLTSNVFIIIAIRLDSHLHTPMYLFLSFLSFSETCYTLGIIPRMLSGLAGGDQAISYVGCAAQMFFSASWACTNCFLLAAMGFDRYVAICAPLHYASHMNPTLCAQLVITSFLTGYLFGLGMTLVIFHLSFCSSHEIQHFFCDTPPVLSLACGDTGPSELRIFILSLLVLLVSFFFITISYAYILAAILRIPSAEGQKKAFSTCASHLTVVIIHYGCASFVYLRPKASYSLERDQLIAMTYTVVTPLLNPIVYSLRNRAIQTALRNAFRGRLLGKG
Summary of the method: as §1

OR11A1 (Homo sapiens) = OR11A1 (Homo sapiens) (UniProt Q9GZK7)
Chain of OR11A1 (Homo sapiens) (Q9GZK7 whole entry): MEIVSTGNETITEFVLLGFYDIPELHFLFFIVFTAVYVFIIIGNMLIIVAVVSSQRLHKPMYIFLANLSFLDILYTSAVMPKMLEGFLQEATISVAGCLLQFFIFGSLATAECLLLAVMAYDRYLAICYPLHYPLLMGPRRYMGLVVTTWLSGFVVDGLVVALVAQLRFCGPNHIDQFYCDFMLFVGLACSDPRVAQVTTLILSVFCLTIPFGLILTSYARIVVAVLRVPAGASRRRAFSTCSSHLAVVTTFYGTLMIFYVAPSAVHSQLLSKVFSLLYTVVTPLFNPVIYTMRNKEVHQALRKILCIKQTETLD
Summary of the method: as §1

OR11G2 (Homo sapiens) = OR11G2 (Homo sapiens) (UniProt Q8NGC1)
Chain of OR11G2 (Homo sapiens) (Q8NGC1 whole entry): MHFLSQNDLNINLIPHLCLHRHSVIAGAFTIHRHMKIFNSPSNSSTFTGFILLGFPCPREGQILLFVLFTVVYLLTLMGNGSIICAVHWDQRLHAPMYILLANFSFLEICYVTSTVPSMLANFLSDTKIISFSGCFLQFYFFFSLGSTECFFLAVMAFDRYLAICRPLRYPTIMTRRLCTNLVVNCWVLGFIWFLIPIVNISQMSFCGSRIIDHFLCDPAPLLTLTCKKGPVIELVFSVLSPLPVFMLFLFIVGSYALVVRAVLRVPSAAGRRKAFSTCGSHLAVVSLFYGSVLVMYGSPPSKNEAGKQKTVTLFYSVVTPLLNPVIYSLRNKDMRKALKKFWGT
Summary of the method: as §1

Measured: odorant receptor agonist call

Chain of OR10Q1 (Homo sapiens) (Q8NGQ4 whole entry): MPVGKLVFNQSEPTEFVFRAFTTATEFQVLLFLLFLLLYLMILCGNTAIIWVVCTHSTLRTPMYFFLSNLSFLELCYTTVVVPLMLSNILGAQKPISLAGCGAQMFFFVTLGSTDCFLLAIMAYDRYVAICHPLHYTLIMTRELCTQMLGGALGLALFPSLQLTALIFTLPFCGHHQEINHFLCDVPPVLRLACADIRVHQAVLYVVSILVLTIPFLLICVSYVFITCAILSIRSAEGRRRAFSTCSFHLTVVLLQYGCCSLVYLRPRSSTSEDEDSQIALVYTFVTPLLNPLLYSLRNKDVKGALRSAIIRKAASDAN

C=CCOC(=O)Cc1ccccc1
inactive: all assays above

Cc1c([N+](=O)[O-])c(C)c([N+](=O)[O-])c(C(C)(C)C)c1[N+](=O)[O-]
inactive: all assays above

COc1ccc(C=O)cc1
inactive: OR10S1 (Homo sapiens)

Cc1cccc(C)c1
inactive: OR10S1 (Homo sapiens)
